In data set [1] the test system is PCE. Description: DEHP hydrolysis to MEHP by PCE. In kind it is in vitro ADME, porcine. The conditions noted are these: 127 vs 1.08 pmol min^-1 mg protein^-1.
Data set [2] concerns PCE. The conditions noted are these: DEHP 50 μM; cited from earlier work.
Data set [3] in a line: TBB/TBPH metabolism in human liver microsomes. In kind it is in vitro ADME.
The test system of data set [4] is hepatic porcine carboxylesterase. Nature of the data set: Metabolism in purified hepatic porcine carboxylesterase. In kind it is in vitro ADME. The conditions noted are these: Michaelis-Menten model, 10-min incubations.
The nature of data set [5]: Solubility limit of TBB in incubation buffer. The conditions noted are these: potassium phosphate buffer, pH 7.4. In kind it is physicochemical. Summed up: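 Practical upper limit judged from kinetics incubations in 100 mM potassium phosphate (pH 7.4), glass tubes, shaking at 37°C, 10 min, nine concentrations 0.0078–31.1 μM. Dosing concentrations checked by LC/MS/MS (negative APCI, C18 column, isocratic 98% methanol). Limit taken as the highest concentration without unacceptably high variability in measured substrate concentration.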

The conditions of data set [6]: cited from earlier work.
The test system of data set [7] is fathead minnows (Pimephales promelas). The conditions noted are these: dietary exposure to commercial mixture containing TBB and TBPH; cited from earlier work.
Data set [8] in a line: Phase II metabolism. In kind it is in vitro ADME, human. The conditions noted are these: HLM; for Phase II metabolites detected (glucuronidation): 2 mM UDPGA, alamethicin, MgCl2, 90 min; for loss of parent compound during Phase II incubation: glucuronidation cofactors, 90 min.
Data set [9] can be described thus: Phase II metabolism. In kind it is in vitro ADME, human. The conditions noted are these: cytosol, 90 min; for Phase II metabolites detected (sulfation, glutathione conjugation): PAPS or reduced glutathione; for loss of parent compound during Phase II incubation: sulfation / glutathione cofactors.

Molecules are shown by their SMILES. Values after ≈ are worked out from the molar mass of the structure shown. Values joined by “and” are separate entries in the source; they are usually repeats but may differ in a detail not shown here. Equal entries are not always repeated.

Results on four compounds are retold here after PMC3398233 (Chemical Research in Toxicology, 2012).

Take `CCCCC(CC)COC(=O)c1ccccc1C(=O)OCC(CC)CCCC` (stereo not drawn) [DEHP, bis(2-ethylhexyl) phthalate]: the “DEHP hydrolysis rate relative to TBPH hydrolysis rate in PCE” value with PCE [1] is “approximately 100 times”. Further, the “MEHP formation rate from DEHP in PCE” value with PCE [2] is recorded as 127 pmol min^-1 mg protein^-1.

For orientation: Km means the concentration of substrate that gives half-maximal velocity. Usually solubility stands for how much of the substance goes into solution per volume. Lower therefore signals a poorly soluble substance. For the compound `CCCCC(CC)COC(=O)c1cc(Br)c(Br)c(Br)c1Br` (stereo not drawn) [TBB, 2-ethylhexyl-2,3,4,5-tetrabromobenzoate], the “decrease of TBB during incubation (amount)” value in [3] (60-min incubation, HLM 40 μg protein mL^-1, TBB 27.1 ± 1.3 μM) is given as about 2.9 nmol. Further, the “reduction in the concentration of TBB” value in data set [3] (60-min incubations with HLM, metabolite identification, GC/MS) stood at 79.9 ± 4.6%. The “Vmax for TBBA formation in HLM” value in data set [3] (Michaelis-Menten model, 10-min incubations, 40 μg protein mL^-1, TBB 0.0078–31.1 μM) came to 0.644 ± 0.144 nmol min^-1 mg protein^-1. Also, the “effect of NADPH on the formation rate of TBBA” value in [3] (NADPH 0, 0.3, 3.0 and 30 mM, data not shown) is recorded as “did not significantly affect”. For the same compound, the Michaelis-Menten constant (Km) at 10 min in [3] (both, human, pH 7.4, Km for TBBA formation in HLM, Michaelis-Menten model, 10-min incubations, 40 μg protein mL^-1, TBB 0.0078–31.1 μM) stood at 11.1 ± 3.9 µM. For the same compound, the Km was about 10 µM in data set [3] (read-out: Km for TBBA formation in HLM, Michaelis-Menten model, 10-min incubations, 40 μg protein mL^-1, TBB 0.0078–31.1 μM); 9.3 µM and ~10 µM in data set [4] (read-out: Km for TBBA formation in PCE). Besides, the “Vmax for TBBA formation in PCE” value in data set [4] was 24.4 ± 2.6 nmol min^-1 mg protein^-1. This compound had a solubility in data set [5] of about 30 µM (≈ 16.5 µg/mL). Also, the “estimated log KOW” value in data set [6] is on record as 8.8. The “metabolism in fathead minnows” value in data set [7] is on record as “metabolized to form unidentified brominated metabolites”.

Turning to `O=C(O)c1cc(Br)c(Br)c(Br)c1Br` [TBBA, 2,3,4,5-tetrabromobenzoic acid], in “Phase II metabolism [8]”, the “Phase II metabolites detected (glucuronidation)” value is given as “no Phase II metabolites were detected” and the “loss of parent compound during Phase II incubation” value (“loss” for short) is given as “no significant losses”. In addition, in the data set “Phase II metabolism [9]”, the “Phase II metabolites detected (sulfation, glutathione conjugation)” value is given as “no Phase II metabolites were detected” and the “loss” value is listed as “no significant losses”.

In the case of `CCCCC(CC)COC(=O)c1c(Br)c(Br)c(Br)c(Br)c1C(=O)O` (stereo not drawn) [TBMEHP, mono(2-ethylhexyl) 2,3,4,5-tetrabromophthalate], in the data set “Phase II metabolism [8]”, the “Phase II metabolites detected (glucuronidation)” value was “no Phase II metabolites were detected” and the “loss” value is recorded as “no significant losses”. In addition, in “Phase II metabolism [9]”, the “Phase II metabolites detected (sulfation, glutathione conjugation)” value is recorded as “no Phase II metabolites were detected” and the “loss” value is given as “no significant losses”.
